ChEMBL document CHEMBL1148073, “Cytotoxic diterpenoids from Isodon megathyrsus” (1994)
In brackets after ≈: the same amount, converted by molar mass. Activity calls are given as the source filed them. No cut-off for these calls is given here.

Experiments:
Plasmodium falciparum = assay: Antimalarial activity against Plasmodium falciparum by [3H]hypoxanthine uptake; type: functional, organism-based
KB = assay: Cytotoxicity against human KB cells after 3 days by SRB assay; type: functional; conditions: 72 h, read-out: ED50 (the source's name)
ASK = assay: Cytotoxicity against human ASK cells after 3 days by SRB assay; type: functional, cell-based
Outline: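 ASK cell line: human astrocytoma.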

LNCaP = assay: Cytotoxicity against human LNCAP cells after 3 days by SRB assay; type: functional; conditions: 72 h, read-out: ED50 (the source's name)
ZR-75-1 = assay: Cytotoxicity against human ZR-75-1 cells after 3 days by SRB assay; type: functional; conditions: ZR-75-1, 72 h, read-out: ED50 (the source's name)
[1] = molecular target: Human immunodeficiency virus type 1 reverse transcriptase (Human immunodeficiency virus 1) (UniProt Q72547); assay: Inhibition of HIV1 reverse transcriptase
[2] = Cytotoxicity against human KBVIN cells in presence of 1 ug/ml vinblastine after 3 days by SRB assay; type: functional; conditions: 72 h, read-out: ED50 (the source's name)
[3] = Cytotoxicity against human KBVIN cells after 3 days by SRB assay; type: functional; conditions: 72 h, read-out: ED50 (the source's name)
Lu1 = assay: Cytotoxicity against human Lu1 cells after 3 days by SRB assay; type: functional; conditions: Lu1, 72 h, read-out: ED50 (the source's name)

Structure (SMILES)	Activity (Plasmodium falciparum)	EC50 (KB) [µg/mL]	ED50 (ASK)	EC50 (LNCaP) [µg/mL]	EC50 (ZR-75-1) [µg/mL]	Activity [1]	EC50 [2] [µg/mL]	EC50 [3] [µg/mL]	EC50 (Lu1) [µg/mL]
C=C1C(=O)[C@]23C[C@H]1C[C@H](O)[C@H]2[C@@]12CO[C@@]3(O)C[C@@H]1C(C)(C)CC[C@@H]2O [RABDOCOETSIN C]	inactive	0.6 (≈ 1.72 µM)	inactive	0.7 (≈ 2.01 µM)	1 (≈ 2.87 µM)	inactive	> 20	> 20	0.4 (≈ 1.15 µM)
Cc1c2ccncc2c(C)c2c1[nH]c1ccccc12 [ELLIPTECINE]	–	0.04 (≈ 0.162 µM)	inactive	0.8 (≈ 3.25 µM)	0.9 (≈ 3.65 µM)	–	0.2	0.3 (≈ 1.22 µM)	0.2 (≈ 0.812 µM)
C=C1C(=O)[C@]23C[C@H]1C[C@H](OC(C)=O)[C@H]2[C@@]12CO[C@@]3(O)C[C@@H]1C(C)(C)CC[C@@H]2O [RABDOCOETSIN D]	inactive	0.5 (≈ 1.28 µM)	inactive	0.8 (≈ 2.05 µM)	0.8 (≈ 2.05 µM)	inactive	12.1	9.5 (≈ 24.3 µM)	0.9 (≈ 2.3 µM)
COc1cc2c(c(OC)c1OC)-c1ccc(OC)c(=O)cc1[C@@H](NC(C)=O)CC2 [COLCHICINE]	–	0.2 (≈ 0.501 µM)	Active	0.06 (≈ 0.15 µM)	0.1 (≈ 0.25 µM)	–	0.6	3.5 (≈ 8.76 µM)	0.2 (≈ 0.501 µM)
C=C1C(=O)[C@]23[C@H](O)[C@H]1CC[C@H]2[C@@]12CO[C@@]3(O)C[C@@H]1C(C)(C)CC[C@@H]2O [MEGATHYRIN A]	inactive	1.1 (≈ 3.16 µM)	inactive	1.8 (≈ 5.17 µM)	1.8 (≈ 5.17 µM)	inactive	8.9	19.1 (≈ 54.8 µM)	3.4 (≈ 9.76 µM)
C=C1C(=O)[C@]23[C@H](O)[C@H]1CC[C@H]2[C@@]12CO[C@@]3(O)C[C@@H]1C(C)(C)CC[C@@H]2OC(C)=O [RABDOCOETSIN B]	inactive	0.3 (≈ 0.768 µM)	inactive	0.6 (≈ 1.54 µM)	0.8 (≈ 2.05 µM)	inactive	7.2	> 20	0.5 (≈ 1.28 µM)
